We go through eight molecules from PMC3786144 (Biochimica et biophysica acta, 2013).

The target of one assay is ALK1 (Homo sapiens, UniProt P37023). Kind of assay: In vitro kinase reaction. Format: biochemical. A digest of the protocol: (§1)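 Radiometric filter-binding assay with purified recombinant kinase/substrate pairs. Reactions ran with ATP plus 33P-ATP (10 μM final) at 10 test compound concentrations in triplicate, in 20 mM Hepes pH 7.5, 10 mM MgCl2, 1 mM EGTA, 2 mM DTT, 1% DMSO, for 120 min at 25 °C. Products were spotted on P81 paper and washed in 0.75% phosphoric acid. Activity was expressed as % of DMSO control; IC50 came from curve fitting.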

A further assay has as its target ALK3 (Homo sapiens, UniProt P36894). Nature of the assay: In vitro kinase reaction. It counts as biochemical. A digest of the protocol:
as §1

In a further assay the test system is c-fos. Nature of the assay: c-fos mRNA expression by qPCR in NIH3T3 cells. It counts as cell-based, mouse. Particulars: then 20% serum. A digest of the protocol: (§2)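 NIH3T3 cells were starved overnight in 0.2% serum and pretreated 1 hour with test compound. They were then induced with 20% NCS for 0–120 min. RNA was taken up in Tri Reagent, and cDNA was made from 1 μg total RNA with random hexamers. qPCR was normalised to 18s rRNA. Values are means of three experiments ± standard deviations.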
On the technique in general: Quantitative PCR measures a nucleic acid by following its amplification.

The subject of assay [1] is Id1. Nature of the assay: Id1 mRNA expression by qPCR in NIH3T3 cells. The settings on record: for Id1 RNA levels on serum induction: then 20% serum 0 to 120 minutes; for response of the Id1 gene to serum: data not shown. Format: cell-based, mouse.
Another assay deals with HCT116 cells. Nature of the assay: Proliferation of HCT116 cells. Format: cell-based. Particulars: preliminary results.
Assay [2] addresses constitutively active ALK3 (Homo sapiens, UniProt P36894, Q233D). Nature of the assay: Id1 reporter activated by constitutively active ALK3 in NIH3T3 cells. It counts as cell-based. The settings on record: NIH3T3, Id1 −1150 reporter, AZD0530 100 nM overnight in 0.2% serum. A digest of the protocol: (§3)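 NIH3T3 cells, 4 × 10^4 per well, received fresh 10% NCS and were then transfected with 100 ng Renilla SV40 control, 100 ng mouse Id1 −1150 firefly reporter and 25 ng constitutively active ALK. Next day they went into 0.2% serum with 100 nM test compound or DMSO overnight. Dual-luciferase readout; firefly was normalised to Renilla.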

Assay [3] deals with Id1. The settings on record: A549 lung carcinoma cell line; cited from earlier work.
A further assay concerns c-fos promoter. Nature of the assay: c-fos promoter luciferase reporter assay in NIH3T3 cells. Format: cell-based, mouse. Particulars: NIH3T3, AZD0530 100 nM 1 hour, then 20% NCS 4 hours. A digest of the protocol:
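NIH3T3 cells, 4 × 10^4 per well, were transfected with 100 ng c-fos promoter firefly reporter plus 100 ng SV40-Renilla control. Next day they were starved overnight in 0.2% NCS, treated 1 hour with 100 nM test compound, then induced with 20% NCS for 4 hours. Dual-luciferase assay; firefly was normalised to Renilla.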

Another assay concerns the target T1, BMPR-2 (Homo sapiens, UniProt Q13873).
T1 sequence (Q13873 27-1038): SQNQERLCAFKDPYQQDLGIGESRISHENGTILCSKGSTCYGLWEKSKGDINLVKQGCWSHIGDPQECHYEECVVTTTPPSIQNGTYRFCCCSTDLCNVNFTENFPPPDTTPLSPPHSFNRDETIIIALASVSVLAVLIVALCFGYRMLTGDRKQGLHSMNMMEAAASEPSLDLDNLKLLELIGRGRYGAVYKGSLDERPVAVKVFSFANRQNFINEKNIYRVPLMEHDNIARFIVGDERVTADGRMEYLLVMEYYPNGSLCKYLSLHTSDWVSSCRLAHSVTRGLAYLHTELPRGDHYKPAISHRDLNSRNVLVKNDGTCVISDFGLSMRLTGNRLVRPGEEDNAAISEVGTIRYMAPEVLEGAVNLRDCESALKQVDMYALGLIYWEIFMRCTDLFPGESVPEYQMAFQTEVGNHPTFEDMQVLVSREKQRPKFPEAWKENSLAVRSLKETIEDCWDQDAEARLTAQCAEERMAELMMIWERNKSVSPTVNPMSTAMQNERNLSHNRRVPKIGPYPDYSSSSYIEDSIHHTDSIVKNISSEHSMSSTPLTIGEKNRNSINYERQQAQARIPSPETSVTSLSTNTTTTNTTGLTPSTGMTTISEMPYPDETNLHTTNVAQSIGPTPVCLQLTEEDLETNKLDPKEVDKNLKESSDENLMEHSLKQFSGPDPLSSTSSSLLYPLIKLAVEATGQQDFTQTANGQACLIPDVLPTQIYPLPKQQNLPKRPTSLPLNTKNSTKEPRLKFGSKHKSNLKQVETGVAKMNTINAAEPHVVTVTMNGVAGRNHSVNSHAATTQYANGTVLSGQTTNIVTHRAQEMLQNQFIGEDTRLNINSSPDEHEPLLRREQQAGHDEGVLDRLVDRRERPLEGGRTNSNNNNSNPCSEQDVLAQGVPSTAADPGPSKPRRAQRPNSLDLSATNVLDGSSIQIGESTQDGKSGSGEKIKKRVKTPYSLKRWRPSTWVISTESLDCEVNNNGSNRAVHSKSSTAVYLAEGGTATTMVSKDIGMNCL
Kind of assay: In vitro kinase reaction. The settings on record: 10 μM ATP, 120 minutes at 25 °C. Format: biochemical. In outline:
as §1

The subject of the next assay is Smad1/5. The settings on record: A549 cells; cited from earlier work.
The test system of assay [4] is constitutively active ALK1. Kind of assay: Id1 reporter activated by constitutively active ALK1 in NIH3T3 cells. Particulars: NIH3T3, Id1 −1150 reporter, AZD0530 100 nM overnight in 0.2% serum. Format: cell-based. In outline:
as §3

Another assay relates to Id3. Nature of the assay: Id3 mRNA expression by qPCR in NIH3T3 cells. It counts as cell-based, mouse. The settings on record: NIH3T3, AZD0530 100 nM 1 hour, then 20% serum. A digest of the protocol:
as §2

The test system of assay [5] is plasminogen activator inhibitor-1 (PAI-1). Kind of assay: PAI-1 mRNA expression by qPCR in NIH3T3 cells. Format: cell-based, mouse. Particulars: NIH3T3, AZD0530 100 nM 1 hour, then 20% serum. A digest of the protocol:
as §2

For a further assay, the system named is Id1 promoter. Kind of assay: Id1 promoter luciferase reporter assay in NIH3T3 cells. It counts as cell-based, mouse. Background: In a reporter assay the amount or activity of a reporter protein is the signal.
For assay [6], the system named is phospho-Smad1/5/8. Nature of the assay: Phospho-Smad1/5/8 immunoblot in NIH3T3 cells. It counts as cell-based, mouse. Particulars: NIH3T3, Dorsomorphin 1μM 1 hour, then serum. For orientation: In western blotting, separated proteins are transferred to a membrane and probed.
The subject of assay [7] is Id1. Kind of assay: Id1 mRNA expression by qPCR in HCT116 cells. Particulars: HCT116, Dorsomorphin 1 μm. Format: cell-based. A digest of the protocol:
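HCT116 cells, kept in DMEM with 10% FBS at 5% CO2, were starved overnight in 0.2% serum with DMSO or test compound. RNA was isolated in Tri Reagent. cDNA was made from 1 μg total RNA with random hexamers. Id1 mRNA was quantified by qPCR normalised to 18s rRNA.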

A further assay concerns Smad1/5/8. Kind of assay: Total Smad1/5/8 immunoblot in NIH3T3 cells. It counts as cell-based, mouse. The settings on record: NIH3T3, Dorsomorphin 1μM 1 hour, then serum. A digest of the protocol: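 Serum-starved NIH3T3 cells were treated 1 hour with DMSO or test compound, then serum-stimulated. Lysis was in passive lysis buffer, followed by SDS-PAGE (10% or 12%) and nitrocellulose transfer with 6% milk block. Phospho-specific or total primaries (1:1000) were applied overnight at 4°C, then fluorescent secondaries (1:10,000) for 1 hour at room temperature, with infrared imaging. Actin served as loading control.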

Assay [8] concerns phospho-Smad1/5/8. Kind of assay: Phospho-Smad1/5/8 immunoblot in HCT116 cells. Format: cell-based. Particulars: HCT116, Dorsomorphin 1 μm. In outline: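 HCT116 cells were starved overnight in 0.2% serum with DMSO or test compound, lysed in passive lysis buffer and cleared at 11,000 × g. Proteins were run by SDS-PAGE and blotted to nitrocellulose. Phospho-Smad1/5/8 primary (1:1000) was applied overnight at 4°C, followed by fluorescent secondary (1:10,000) and infrared imaging. Actin served as loading control.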

For assay [9], the system named is Id1. Particulars: MDA-MB-231 breast carcinoma line; cited from earlier work.
Setting [10] is: NIH3T3, AZD0530 100 nM 1 hour, then 20% NCS 4 hours.

Read-outs that look alike come from different tables or passages of the source.

Sequence of constitutively active ALK3 (P36894 24-532 Q233D): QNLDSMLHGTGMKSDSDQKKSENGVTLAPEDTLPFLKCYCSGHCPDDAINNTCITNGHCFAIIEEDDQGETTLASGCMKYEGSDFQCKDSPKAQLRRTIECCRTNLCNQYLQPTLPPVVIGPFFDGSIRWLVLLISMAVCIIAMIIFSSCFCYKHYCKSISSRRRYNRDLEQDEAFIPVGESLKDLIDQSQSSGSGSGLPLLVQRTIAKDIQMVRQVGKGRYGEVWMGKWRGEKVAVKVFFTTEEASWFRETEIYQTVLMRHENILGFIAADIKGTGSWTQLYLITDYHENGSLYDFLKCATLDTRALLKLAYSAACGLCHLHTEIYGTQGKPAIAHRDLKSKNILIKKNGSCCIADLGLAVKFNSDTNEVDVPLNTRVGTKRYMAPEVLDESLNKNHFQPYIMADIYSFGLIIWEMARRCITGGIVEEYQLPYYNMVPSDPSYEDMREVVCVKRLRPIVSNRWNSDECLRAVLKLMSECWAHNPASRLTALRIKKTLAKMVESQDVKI
Sequence of ALK3 (P36894 24-532): as the sequence (P36894 24-532 Q233D) above, with D210Q counted along it
Sequence of ALK1 (P37023 22-503): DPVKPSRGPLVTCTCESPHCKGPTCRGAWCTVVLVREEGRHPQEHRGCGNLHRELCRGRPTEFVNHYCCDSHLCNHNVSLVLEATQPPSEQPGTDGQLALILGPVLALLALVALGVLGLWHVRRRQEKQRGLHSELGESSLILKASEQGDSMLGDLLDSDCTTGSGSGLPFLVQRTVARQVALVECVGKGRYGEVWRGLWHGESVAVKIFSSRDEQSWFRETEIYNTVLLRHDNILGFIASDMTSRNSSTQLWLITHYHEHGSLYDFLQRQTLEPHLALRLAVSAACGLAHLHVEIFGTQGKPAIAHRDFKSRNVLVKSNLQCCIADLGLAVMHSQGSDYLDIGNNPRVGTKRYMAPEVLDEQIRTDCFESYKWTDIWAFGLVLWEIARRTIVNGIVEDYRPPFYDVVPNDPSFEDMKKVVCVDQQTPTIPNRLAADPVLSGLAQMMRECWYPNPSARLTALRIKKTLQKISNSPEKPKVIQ

Broadly, the IC50 is the concentration that inhibits the measured activity by half. Lower therefore signals higher potency. `CN1CCN(CCOc2cc(OC3CCOCC3)c3c(Nc4c(Cl)ccc5c4OCO5)ncnc3c2)CC1` [AZD0530, saracatinib]: the IC50 on ALK1 and at ALK3 was 3 to 30 nM throughout. In the assay with c-fos (NIH3T3, AZD0530 100 nM 1 hour), the “c-fos induction by serum (mRNA)” value was “no effect”. Moreover, the “Id1 serum induction, mRNA expression” value in the assay with Id1 [1] (NIH3T3, AZD0530 100 nM 1 hour, then 20% serum) was “complete loss”. In the assay on HCT116 cells, the “proliferation of HCT116 cells” value was “did not reduce”. In addition, the “activation of the Id1 promoter by constitutively active ALK3” value in assay [2] was “significantly decreased”. Also, the Id1 expression result in the assay with Id1 [3] is listed as “inhibit Id1 expression”. In addition, the “serum induction of the c-fos promoter (reporter)” value in the assay with c-fos promoter was “little effect”. On BMPR-2, the “inhibition of BMPR-2 kinase activity” value is on record as “no inhibition”. For the same molecule, in the assay with Smad1/5, the “activation of Smad1/5” value is “prevented activation”. The “activation of the Id1 promoter by constitutively active ALK1” value in assay [4] is reported as “significantly decreased”. Besides, the “Id3 expression on serum induction” value in the assay with Id3 is “strongly reduced”. Also, the “PAI-1 serum activation (mRNA)” value in [5] is “decrease in serum activation”. In the assay on Id1 promoter (setting [10]), the “Id1 serum induction, promoter activation (−1150 Id1 reporter)” value is recorded as “complete loss”. In addition, the “serum induction of the 4X BRE-SBE reporter” value with Id1 promoter (setting [10]) is listed as “blocked”.
For `c1cc(-c2cnn3cc(-c4ccc(OCCN5CCCCC5)cc4)cnc23)ccn1` [Dorsomorphin, dorsomorphin], the “phosphorylation of Smad1/5/8” value with phospho-Smad1/5/8 [6] is on record as “inhibits the phosphorylation”. Besides, the “Id1 expression (mRNA)” value with Id1 [7] is on record as “inhibition”. Also, the “total level of Smad1/5/8” value with Smad1/5/8 is “unchanged”. The “induction of Id1 mRNA in response to serum” value in the assay on Id1 [1] (NIH3T3, Dorsomorphin 1 hour, then 20% NCS 1 hour) is on record as “strongly inhibited”. Further, the phospho-Smad1/5/8 levels result in the assay on phospho-Smad1/5/8 [8] is “inhibition”.
On to `O=c1cc(N2CCOCC2)oc2c(-c3ccccc3)cccc12` [LY294002], for which the “c-fos expression on serum induction” value with c-fos (NIH3T3, LY294002 10 μM 1 hour) was “little effect”. Further, in the assay on Id1 [1] (NIH3T3, LY294002 10 μM 1 hour), the “Id1 RNA levels on serum induction” value is recorded as “unchanged”.
Take `O=C(NOC[C@H](O)CO)c1ccc(F)c(F)c1Nc1ccc(I)cc1F` [PD0325901]: in the assay with c-fos (NIH3T3, PD0325901 5 μM 1 hour), the “c-fos expression on serum induction” value is listed as “dramatically decreased”. For the same molecule, in the assay with Id1 [1] (NIH3T3, PD0325901 5 μM 1 hour), the “Id1 RNA levels on serum induction” value was “unchanged”.
For the molecule `CC(C)(C)n1nc(-c2ccc(Cl)cc2)c2c(N)ncnc21` [PP2], the “response of the Id1 gene to serum” value with Id1 [1] is “Neither another Src inhibitor, PP2, nor the BCR-abl inhibitor, imatinib, had any effect”. The Id1 expression entry in the assay with Id1 [9] is listed as “inhibited Id1 expression”.
Regarding `C[C@@H]1C[C@@H]([C@H](O)CC2CC(=O)NC(=O)C2)C(=O)[C@@H](C)C1` [cycloheximide], the “BMP2 induction of Id1 in the presence of the protein synthesis inhibitor” value in the assay with Id1 [1] (NIH3T3, 50 μg/ml cycloheximide, BMP2 (supplemental Fig. S3)) is “higher”.
Take `Cc1ccc(NC(=O)c2ccc(CN3CCN(C)CC3)cc2)cc1Nc1nccc(-c2cccnc2)n1` [imatinib]: in the assay with Id1 [1], the “response of the Id1 gene to serum” value was “Neither another Src inhibitor, PP2, nor the BCR-abl inhibitor, imatinib, had any effect”.

B1: Noggin: BMP antagonist noggin (protein, UniProt Q13253 28-232, looked up)
Noggin: QHYLHIRPAPSDNLPLVDLIEHPDPIFDPKEKDLNETLLRSLLGGHYDPGFMATSPPEDRPGGGGGAAGGAEDLAELDQLLRQRPSGAMPSEIKGLEFSEGLAQGKKQRLSKKLRRKLQMWLWSQTFCPVLYAWNDLGSRFWPRYVKVGSCFSKRSCSVPEGMVCKPSKSVHLTVLRWRCQRRGGQRCGWIPIQYPIISECKCSC
As for B1, the “serum induction of Id1 mRNA” value in the assay on Id1 [1] (NIH3T3, 100 ng/ml noggin during serum-starvation, 20% serum) is “abolished serum induction”. For the same molecule, in the assay with Id1 promoter (NIH3T3, mId1 −1150 reporter, noggin during serum-starvation, 20% serum), the “serum activation of the Id1 promoter (reporter assay)” value is on record as “abolished serum activation”.
